The values below come from ChEMBL document CHEMBL2401693, “Chromatographic separation of piracetam and its metabolite in a mixture of microsomal preparations, followed by an MS/MS analysis” (Eur J Med Chem, 2013).

SMILES strings stand for the structures.

For series [1], the system named is Liver microsomes. Description: Drug metabolism in human liver microsomes assessed as Metabolite M1 formation after 40 mins by UPLC-MS/MS analysis. It counts as ADME, Microsome. In outline: (§1)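 Pooled human liver microsomes (30 donors), 0.5 mg protein/ml, in 50 mM Tris-HCl pH 7.4 with 5 mM MgCl2 and 50 mM piracetam (final 500 µL), triplicate tubes, 37 °C with shaking. After 10-min preincubation, reaction started with 2 mM NADPH. Stopped with cold ethyl acetate at the stated time, then centrifuged, reconstituted in mobile phase and analysed by UPLC-MS/MS.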

For series [2], the system named is Liver microsomes. Description: Metabolic stability in human liver microsomes assessed as retention time by UPLC-MS/MS analysis. It counts as ADME, Microsome. In outline: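 UPLC on BEH column (1.7 µm) at 30 °C, isocratic acetonitrile/10 mM ammonium acetate pH 5.0 (15:85), 0.3 ml/min, 5 µL injection, PDA 209 nm with Q-TOF ESI positive mode.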
On the technique in general: Liver microsomes are vesicles of endoplasmic reticulum, rich in cytochrome P450 enzymes.

Series [3] has as its system Liver microsomes. The series can be described thus: Drug metabolism in human liver microsomes assessed as Metabolite M1 formation after 10 mins by UPLC-MS/MS analysis. The series is classed as ADME, Microsome. In a few lines:
as §1

The test system of series [4] is Liver microsomes. The series can be described thus: Drug metabolism in human liver microsomes assessed as Metabolite M1 formation after 20 mins by UPLC-MS/MS analysis. The series is classed as ADME, Microsome. In outline: as §1
The test system of series [5] is Liver microsomes. Description: Drug metabolism in human liver microsomes assessed as Metabolite M1 formation after 30 mins by UPLC-MS/MS analysis. Conditions: 0.5 h. The series is classed as ADME, Microsome. In a few lines:
as §1

Series [6] concerns Liver microsomes. Description: Drug metabolism in human liver microsomes assessed as Metabolite M1 formation after 50 mins by UPLC-MS/MS analysis. It counts as ADME, Microsome. In outline: as §1
Series [7] concerns Rattus norvegicus. Description: Tmax in Wistar rat assessed as Metabolite M1 at 50 mg/kg, po. Conditions: in vivo. Set-up: dose 50 mg/kg, route oral. The series is classed as ADME, organism-based.
Series [8] has as its system Rattus norvegicus. Description: […] in Wistar rat assessed as Metabolite M1 at 50 mg/kg, po. The series is classed as ADME, organism-based. To be noted: in vivo. Set-up: dose 50 mg/kg, route oral.
The test system of series [9] is Liver microsomes. The series can be described thus: Metabolic stability in human liver microsomes assessed as compound remaining after 20 mins by UPLC-MS/MS analysis. The series is classed as ADME, Microsome.
Series [10] concerns Plasma. The series can be described thus: Stability in rat plasma assessed as metabolite M1 at 180 ng/ml after 30 days at -20 degC. The series is classed as ADME, cell-free. To be noted: 720 h. In outline: (§2)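 M1 spiked into drug-free rat plasma at QC low and high levels, six replicates per level; extracted with ethyl acetate, UPLC-MS/MS. Conditions: bench top room temperature, frozen storage, three freeze–thaw cycles (frozen ≥12 h each), processed samples in autosampler. Stable if accuracy and precision within 15%; reported as % nominal and RSD.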

The test system of series [11] is Plasma. Description: Stability in rat plasma assessed as metabolite M1 at 180 ng/ml after 10 days at -80 degC. It counts as ADME, cell-free. To be noted: 240 h. In a few lines: as §2
Series [12] has as its system Plasma. Description: Stability in rat plasma assessed as metabolite M1 at 180 ng/ml after 2 hrs at room temperature. The series is classed as ADME, cell-free. In outline: as §2
The test system of series [13] is Plasma. Description: Stability in rat plasma assessed as metabolite M1 at 180 ng/ml during three freeze-thaw cycles. It counts as ADME, cell-free. In a few lines: as §2
In series [14] the test system is Liver microsomes. Description: Metabolic stability in human liver microsomes assessed as compound remaining after 50 mins by UPLC-MS/MS analysis. The series is classed as ADME, Microsome.
Series [15] concerns Plasma. Description: Stability in rat plasma assessed as Metabolite M1at 20 ng/ml after 2 hrs at room temperature. The series is classed as ADME, cell-free. In outline: as §2
Series [16] has as its system Rattus norvegicus. Description: Apparent elimination half life in Wistar rat assessed as Metabolite M1 at 50 mg/kg, po. The series is classed as ADME, organism-based. Set-up: dose 50 mg/kg, route oral. To be noted: in vivo.
Series [17] concerns Plasma. Description: Stability in rat plasma assessed as Metabolite M1at 20 ng/ml after 10 days at -80 degC. Conditions: 240 h. The series is classed as ADME, cell-free. In a few lines:
as §2

Series [18] relates to Rattus norvegicus. The series can be described thus: AUC (0 to infinity) in Wistar rat assessed as Metabolite M1 at 50 mg/kg, po. It counts as ADME, organism-based, Plasma. Set-up: dose 50 mg/kg, route oral, time infinity. To be noted: in vivo.
The subject of series [19] is Liver microsomes. The series can be described thus: Metabolic stability in human liver microsomes assessed as compound remaining after 40 mins by UPLC-MS/MS analysis. The series is classed as ADME, Microsome.
Series [20] has as its system Plasma. The series can be described thus: Stability in rat plasma assessed as Metabolite M1at 20 ng/ml after 24 hrs by autosampler analysis. It counts as ADME, cell-free. In a few lines: as §2
Series [21] relates to Liver microsomes. Description: Metabolic stability in human liver microsomes assessed as compound remaining after 10 mins by UPLC-MS/MS analysis. It counts as ADME, Microsome.
Series [22] has as its system Plasma. The series can be described thus: Stability in rat plasma assessed as metabolite M1 at 180 ng/ml after 24 hrs by autosampler analysis. It counts as ADME, cell-free. In a few lines:
as §2

Series [23] concerns Liver microsomes. The series can be described thus: Metabolic stability in human liver microsomes assessed as compound remaining after 30 mins by UPLC-MS/MS analysis. The series is classed as ADME, Microsome. To be noted: 0.5 h.
The subject of series [24] is Plasma. The series can be described thus: Stability in rat plasma assessed as Metabolite M1at 20 ng/ml during three freeze-thaw cycles. It counts as ADME, cell-free. In a few lines: as §2
Series [25] deals with Plasma. The series can be described thus: Stability in rat plasma assessed as Metabolite M1at 20 ng/ml after 30 days at -20 degC. The series is classed as ADME, cell-free. Conditions: 720 h. In outline: as §2
Series [26] relates to Rattus norvegicus. The series can be described thus: AUC (0 to t) in Wistar rat assessed as Metabolite M1 at 50 mg/kg, po. Also on record: dose 50 mg/kg, route oral. The series is classed as ADME, organism-based, Plasma. Conditions: in vivo.
In series [27] the test system is Rattus norvegicus. Description: Clearance in Wistar rat assessed as Metabolite M1 at 50 mg/kg, po. The series is classed as ADME, organism-based. Also on record: dose 50 mg/kg, route oral. To be noted: in vivo.
For series [28], the system named is Rattus norvegicus. The series can be described thus: Cmax in Wistar rat assessed as Metabolite M1 at 50 mg/kg, po. Also on record: dose 50 mg/kg, route oral. The series is classed as ADME, organism-based. To be noted: in vivo.

With `O=C(O)CN1CCCC1=O`, the Drug metabolism turned out to be 9.23 µM in the series with Liver microsomes [1]; 2.42 µM in the series on Liver microsomes [3]; 4.79 µM in the series with Liver microsomes [4]; 6.45 µM with Liver microsomes [5]; 13.89 µM with Liver microsomes [6]. Besides, the Retention_time in the series on Liver microsomes [2] amounted to 2.042 min.
One may read the Tmax as the time from dosing to the highest level. Broadly, the MRT is the average time that molecules of a dose stay in the body. Usually AUC stands for the area under the concentration-time curve, a measure of exposure. A word on the Cmax: it is the peak of the concentration-time curve. For the compound `NC(=O)CN1CCCC1=O` [PIRACETAM], the Tmax with Rattus norvegicus [7] was 1 h. Moreover, the MRT in the series with Rattus norvegicus [8] came to 5.542 h. For the same compound, the Stability with Liver microsomes [9] was 45.66 µM; in the series on Liver microsomes [14] it was 36.22 µM; in the series on Liver microsomes [19], 40.56 µM; in the series with Liver microsomes [21], 47.56 µM; in the series with Liver microsomes [23], 43.78 µM. Also, the Drug metabolism is 179.123 ng/mL with Plasma [10]; 179.13 ng/mL in the series on Plasma [11]; 178.883 ng/mL with Plasma [12]; 178.42 ng/mL in the series on Plasma [13]; 19.347 ng/mL with Plasma [15]; 18.853 ng/mL with Plasma [17]. In addition, the Drug metabolism in the series on Plasma [20] is 19.043 ng/mL; in the series with Plasma [22] it was 178.753 ng/mL; with Plasma [24] it was 18.88 ng/mL; in the series with Plasma [25] it was 18.787 ng/mL. Moreover, the Retention_time in the series with Liver microsomes [2] amounted to 2.726 min. For the same compound, the “betat1/2(app)” value in the series on Rattus norvegicus [16] worked out at 3.652 h. In the series on Rattus norvegicus [18], the AUC stood at 939.178 µg·h/mL. Besides, in the series on Rattus norvegicus [26], the AUCt was 928.445 µg·h/mL. Besides, the CL with Rattus norvegicus [27] was found to be 887.3 mL/min/kg. Also, in the series on Rattus norvegicus [28], the Cmax came to 155.39 ng/mL.
